Experimental data as given in ChEMBL document CHEMBL1149650, “4-Amino-6-piperazin-1-yl-pyrimidine-5-carbaldehyde oximes as potent FLT-3 inhibitors” (Bioorg Med Chem Lett, 2007).

Legend:
MV4-11 = experiment: Antiproliferative activity against human MV411 cells
BaF3 [1] = experiment: Antiproliferative activity against […] BaF3 cells at 10 uM; assay type: functional
BaF3 [2] = experiment: Antiproliferative activity against human BaF3 cells expressing FLT3; conditions: Mus musculus
[3] = Inhibition of c-fms; parameters: species or system Homo sapiens
[4] = target: Mast/stem cell growth factor receptor Kit (Homo sapiens, UniProt P10721); experiment: Inhibition of c-kit
[5] = target: Platelet-derived growth factor receptor beta (Homo sapiens, UniProt P09619); experiment: Inhibition of PDGFRbeta
[6] = target: Tyrosine-protein kinase Fes/Fps (Homo sapiens) (UniProt P07332); experiment: Inhibition of FES at 3 uM
In short: (§1)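 Run in an external kinase selectivity panel at 3 µM compound with 100 µM ATP. Reported as percent inhibition.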

[7] = target: ALK tyrosine kinase receptor (Homo sapiens) (UniProt Q9UM73); experiment: Inhibition of ALK at 3 uM; in short: as §1
ALK tyrosine kinase receptor (Homo sapiens), sequence (Q9UM73 19-1620 limits assumed): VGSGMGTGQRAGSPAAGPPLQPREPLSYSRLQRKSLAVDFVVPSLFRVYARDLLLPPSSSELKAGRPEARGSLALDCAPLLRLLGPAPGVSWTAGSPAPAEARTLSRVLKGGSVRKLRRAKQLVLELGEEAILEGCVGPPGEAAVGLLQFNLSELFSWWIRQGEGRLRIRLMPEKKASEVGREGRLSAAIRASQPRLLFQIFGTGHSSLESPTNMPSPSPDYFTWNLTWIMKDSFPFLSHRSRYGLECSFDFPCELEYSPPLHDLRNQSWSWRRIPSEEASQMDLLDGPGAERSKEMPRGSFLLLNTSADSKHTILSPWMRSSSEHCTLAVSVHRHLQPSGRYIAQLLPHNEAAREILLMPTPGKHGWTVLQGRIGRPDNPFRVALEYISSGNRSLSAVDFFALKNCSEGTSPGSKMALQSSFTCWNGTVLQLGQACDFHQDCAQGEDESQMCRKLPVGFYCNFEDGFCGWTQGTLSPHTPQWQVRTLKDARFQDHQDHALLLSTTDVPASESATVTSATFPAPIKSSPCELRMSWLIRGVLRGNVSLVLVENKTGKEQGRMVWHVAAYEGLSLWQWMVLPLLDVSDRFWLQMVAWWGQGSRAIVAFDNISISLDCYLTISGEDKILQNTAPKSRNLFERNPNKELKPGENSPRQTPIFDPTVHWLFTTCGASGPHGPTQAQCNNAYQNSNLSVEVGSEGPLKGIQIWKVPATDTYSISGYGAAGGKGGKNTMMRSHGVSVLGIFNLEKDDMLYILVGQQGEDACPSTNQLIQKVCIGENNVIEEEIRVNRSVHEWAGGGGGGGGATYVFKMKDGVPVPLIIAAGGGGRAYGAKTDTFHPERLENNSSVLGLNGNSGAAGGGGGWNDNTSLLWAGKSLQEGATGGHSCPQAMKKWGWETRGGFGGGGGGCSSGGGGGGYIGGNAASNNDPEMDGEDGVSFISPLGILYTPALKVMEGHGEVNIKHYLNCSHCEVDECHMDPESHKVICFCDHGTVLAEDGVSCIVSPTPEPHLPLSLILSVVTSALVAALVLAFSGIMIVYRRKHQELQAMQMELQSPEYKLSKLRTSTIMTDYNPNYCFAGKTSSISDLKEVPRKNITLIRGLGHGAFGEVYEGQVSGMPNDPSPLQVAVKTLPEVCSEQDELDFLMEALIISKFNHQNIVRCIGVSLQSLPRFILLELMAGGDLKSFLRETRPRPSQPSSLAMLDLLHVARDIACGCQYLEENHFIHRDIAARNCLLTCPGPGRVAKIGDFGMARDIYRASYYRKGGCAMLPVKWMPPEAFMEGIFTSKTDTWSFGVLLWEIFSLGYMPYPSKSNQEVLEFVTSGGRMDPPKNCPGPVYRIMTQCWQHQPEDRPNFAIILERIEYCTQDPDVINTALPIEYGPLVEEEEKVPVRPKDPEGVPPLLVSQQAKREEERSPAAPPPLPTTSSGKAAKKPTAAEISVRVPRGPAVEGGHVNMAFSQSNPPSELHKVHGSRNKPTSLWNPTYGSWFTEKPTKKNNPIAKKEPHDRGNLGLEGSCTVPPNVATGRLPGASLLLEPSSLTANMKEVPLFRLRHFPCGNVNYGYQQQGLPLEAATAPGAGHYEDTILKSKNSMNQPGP

Platelet-derived growth factor receptor beta, sequence (P09619 whole entry): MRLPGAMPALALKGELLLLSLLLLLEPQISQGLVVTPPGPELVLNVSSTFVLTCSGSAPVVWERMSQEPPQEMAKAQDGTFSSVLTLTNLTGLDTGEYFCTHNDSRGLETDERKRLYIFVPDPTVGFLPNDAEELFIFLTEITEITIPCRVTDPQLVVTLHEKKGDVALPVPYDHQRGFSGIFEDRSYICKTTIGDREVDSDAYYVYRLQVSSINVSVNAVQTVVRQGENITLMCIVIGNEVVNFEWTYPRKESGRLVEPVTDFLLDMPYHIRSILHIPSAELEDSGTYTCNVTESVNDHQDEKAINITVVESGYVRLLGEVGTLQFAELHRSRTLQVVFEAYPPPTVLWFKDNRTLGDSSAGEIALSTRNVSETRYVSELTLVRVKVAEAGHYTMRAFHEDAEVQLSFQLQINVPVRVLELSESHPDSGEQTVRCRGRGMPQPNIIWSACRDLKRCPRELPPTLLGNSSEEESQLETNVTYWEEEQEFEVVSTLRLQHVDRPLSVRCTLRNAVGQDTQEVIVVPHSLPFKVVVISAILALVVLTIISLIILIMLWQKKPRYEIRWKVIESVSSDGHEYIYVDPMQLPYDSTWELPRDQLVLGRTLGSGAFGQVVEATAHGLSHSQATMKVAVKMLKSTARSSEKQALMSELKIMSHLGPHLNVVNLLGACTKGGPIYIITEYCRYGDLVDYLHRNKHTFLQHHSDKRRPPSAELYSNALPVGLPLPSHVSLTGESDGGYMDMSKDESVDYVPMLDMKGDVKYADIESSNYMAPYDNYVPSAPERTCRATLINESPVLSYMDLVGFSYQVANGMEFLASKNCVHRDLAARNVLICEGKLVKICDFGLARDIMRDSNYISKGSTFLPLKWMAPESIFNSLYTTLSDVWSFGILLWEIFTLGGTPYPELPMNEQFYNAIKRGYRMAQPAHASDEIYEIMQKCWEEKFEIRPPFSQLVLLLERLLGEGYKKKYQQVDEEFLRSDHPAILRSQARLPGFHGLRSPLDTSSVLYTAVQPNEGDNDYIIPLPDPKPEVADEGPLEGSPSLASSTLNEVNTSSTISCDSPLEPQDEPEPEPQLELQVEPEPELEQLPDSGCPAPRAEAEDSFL
Tyrosine-protein kinase Fes/Fps (Homo sapiens), sequence (P07332 whole entry): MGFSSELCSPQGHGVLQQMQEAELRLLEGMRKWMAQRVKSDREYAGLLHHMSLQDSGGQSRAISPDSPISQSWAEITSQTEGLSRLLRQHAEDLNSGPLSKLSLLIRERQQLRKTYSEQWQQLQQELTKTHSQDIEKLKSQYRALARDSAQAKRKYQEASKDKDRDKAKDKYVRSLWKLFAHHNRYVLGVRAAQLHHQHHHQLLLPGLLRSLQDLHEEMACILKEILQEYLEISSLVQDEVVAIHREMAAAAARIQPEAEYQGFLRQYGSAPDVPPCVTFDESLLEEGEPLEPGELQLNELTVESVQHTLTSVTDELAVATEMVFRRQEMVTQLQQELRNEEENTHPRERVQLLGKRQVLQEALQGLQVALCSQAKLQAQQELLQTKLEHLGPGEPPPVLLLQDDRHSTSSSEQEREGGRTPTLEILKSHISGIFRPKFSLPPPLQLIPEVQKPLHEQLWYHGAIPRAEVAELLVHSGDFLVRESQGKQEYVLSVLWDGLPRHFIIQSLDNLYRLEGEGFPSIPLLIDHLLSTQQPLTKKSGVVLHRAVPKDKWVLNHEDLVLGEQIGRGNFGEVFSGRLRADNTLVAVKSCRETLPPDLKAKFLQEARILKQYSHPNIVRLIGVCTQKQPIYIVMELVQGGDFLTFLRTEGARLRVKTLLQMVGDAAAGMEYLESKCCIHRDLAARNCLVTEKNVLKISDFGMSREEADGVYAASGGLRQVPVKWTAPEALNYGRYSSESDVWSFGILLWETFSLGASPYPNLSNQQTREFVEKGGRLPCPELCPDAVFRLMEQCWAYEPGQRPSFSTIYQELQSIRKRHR
Mast/stem cell growth factor receptor Kit, sequence (P10721 whole entry): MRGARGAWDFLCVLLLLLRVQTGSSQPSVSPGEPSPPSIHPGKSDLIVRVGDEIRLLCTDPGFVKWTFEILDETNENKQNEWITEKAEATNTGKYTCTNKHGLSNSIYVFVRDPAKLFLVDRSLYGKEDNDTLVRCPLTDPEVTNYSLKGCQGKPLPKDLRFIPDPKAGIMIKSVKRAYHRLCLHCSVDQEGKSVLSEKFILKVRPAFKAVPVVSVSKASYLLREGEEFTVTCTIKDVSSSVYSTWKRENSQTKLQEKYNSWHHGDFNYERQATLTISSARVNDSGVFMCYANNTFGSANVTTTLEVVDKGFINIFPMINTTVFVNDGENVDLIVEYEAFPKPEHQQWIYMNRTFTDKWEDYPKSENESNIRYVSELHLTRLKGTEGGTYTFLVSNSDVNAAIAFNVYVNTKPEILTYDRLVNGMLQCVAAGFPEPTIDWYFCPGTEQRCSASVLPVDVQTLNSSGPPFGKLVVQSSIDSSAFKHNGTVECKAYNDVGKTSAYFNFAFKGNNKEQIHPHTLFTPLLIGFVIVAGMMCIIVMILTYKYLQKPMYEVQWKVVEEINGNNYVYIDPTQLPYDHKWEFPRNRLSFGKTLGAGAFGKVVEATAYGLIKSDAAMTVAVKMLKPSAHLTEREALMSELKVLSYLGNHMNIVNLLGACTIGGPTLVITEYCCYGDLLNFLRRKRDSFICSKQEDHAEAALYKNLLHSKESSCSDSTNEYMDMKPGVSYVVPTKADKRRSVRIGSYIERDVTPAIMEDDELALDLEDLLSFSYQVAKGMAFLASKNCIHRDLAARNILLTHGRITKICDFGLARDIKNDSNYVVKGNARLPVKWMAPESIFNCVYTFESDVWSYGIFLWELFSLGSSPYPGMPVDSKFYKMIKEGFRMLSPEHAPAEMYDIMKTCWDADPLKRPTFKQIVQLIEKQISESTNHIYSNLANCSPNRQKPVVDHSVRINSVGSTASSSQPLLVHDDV

Row | IC50 (MV4-11) [nM] | SMILES | other results
1 | 362 | Nc1ncnc(N2CCN(C(=O)Nc3ccc(N4CCCC4)cc3)CC2)c1/C=N/OCCN1CCOCC1 | 
2 | 268 | CC(C)Oc1ccc(NC(=O)N2CCN(c3ncnc(N)c3/C=N/OCC(=O)N3CCOCC3)CC2)cc1 | 
3 | 65 | CCO/N=C/c1c(N)ncnc1N1CCN(C(=O)Nc2ccc(OC3CCC3)nc2)CC1 | 
4 | > 1000 | CO/N=C/c1c(N)ncnc1N1CCN(C(=O)Nc2ccc(Cl)cc2)CC1 | Activity (BaF3 [1]): <50%
5 | 78 | CO/N=C/c1c(N)ncnc1N1CCN(C(=O)Nc2ccc(C(C)C)cc2)CC1 | IC50 (BaF3 [2]): 8 nM
6 | 112 | CO/N=C/c1c(N)ncnc1N1CCN(C(=O)Nc2ccc(OC3CCCC3)nc2)CC1 | 
7 | 58 | CCO/N=C/c1c(N)ncnc1N1CCN(C(=O)Nc2ccc(N3CCCCC3)cc2)CC1 | 
8 | 86 | CO/N=C/c1c(N)ncnc1N1CCN(C(=O)Nc2ccc(Oc3ccccc3)cc2)CC1 | 
9 | 99 | CO/N=C/c1c(N)ncnc1N1CCN(C(=O)Nc2ccc(N3CCCC3)cc2)CC1 | 
10 | 77 | CCO/N=C/c1c(N)ncnc1N1CCN(C(=O)Nc2ccc(OC(C)C)cc2)CC1 | 
11 | 515 | CO/N=C/c1c(N)ncnc1N1CCN(C(=O)Nc2ccc(N3CCOCC3)cc2)CC1 | Activity (BaF3 [1]): <50%
12 | 89 | CO/N=C/c1c(N)ncnc1N1CCN(C(=O)Nc2ccc(N3CCCCC3)cc2)CC1 | IC50 (BaF3 [2]): 153 nM
13 | 283 | CC(C)Oc1ccc(NC(=O)N2CCN(c3ncnc(N)c3/C=N/OCCCO)CC2)cc1 | 
14 | 472 | CO/N=C/c1c(N)ncnc1N1CCN(C(=O)Nc2ccc(N(C)C)cc2)CC1 | 
15 | 79 | CO/N=C/c1c(N)ncnc1N1CCN(C(=O)Nc2ccc(OC(C)C)cc2)CC1 | IC50 [3]: 1280 nM; IC50 [4]: 10.5 nM; IC50 [5]: 10700 nM; inhibition [6]: 34%; inhibition [7]: 31%
16 | 52 | CO/N=C/c1c(N)ncnc1N1CCN(C(=O)Nc2ccc(C3CCCCC3)cc2)CC1 | 
17 | 111 | CO/N=C/c1c(N)ncnc1N1CCN(C(=O)Nc2ccc(OC3CCC3)nc2)CC1 | 
18 | 554 | CS(=O)(=O)NCCO/N=C/c1c(N)ncnc1N1CCN(C(=O)Nc2ccc(N3CCCC3)cc2)CC1 | 
19 | 415 | CC(C)Oc1ccc(NC(=O)N2CCN(c3ncnc(N)c3/C=N/OCCNS(C)(=O)=O)CC2)cc1 | 
20 | 458 | Nc1ncnc(N2CCN(C(=O)Nc3ccc(N4CCCC4)cc3)CC2)c1/C=N/OCC(=O)N1CCOCC1 | 
21 | 177 | CC(C)Oc1ccc(NC(=O)N2CCN(c3ncnc(N)c3/C=N/OCCN3CCOCC3)CC2)cc1 | 
